Source: PMC4102602 (European journal of oral sciences, 2013)
pEC50: −log10 of the molar value. Where two headings read alike, the source gives them in different places.

How the values were obtained:
[1] = tested on: MG63 human osteoblast-like cells; format: cell-based; settings: over the range of surface concentrations shown for P3 in Fig. 3; mean ± S.E; N = at least 6
How it was run: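 MG63 cells grown in MEM plus NEAA with heat-inactivated 10% FBS. 96-well non-tissue-culture polystyrene plates were coated with peptide, washed, aftercoated with BSA and washed; uncoated plates served as control. Cells were seeded at 30,000/well in serum-free medium for 2 h at 37°C, washed three times with PBS, and counted by hexosaminidase activity as percent of control. Adsorbed peptide was quantified by micro BCA at 562 nm.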

[2] = tested on: MC3T3 cells (RGD-binding integrin receptors); format: cell-based, mouse; settings: for residual MC3T3 cell attachment activity after preincubating cells with RGD: 30 min preincubation, 25 μM peptide coating concentration, Fig. 4A; for cell attachment activity remaining after preincubating cells with RGD: mean ± S.E, N = 5-6
How it was run: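 MC3T3 cells were preincubated in tubes for 30 min with RGD tripeptide (up to 500 μM) in serum-free medium with 0.1% BSA. FBS was then added to 10% v/v, and cells were pelleted (600 × g, 5 min) and washed twice. Cells were plated at 30,000/well on BSA-aftercoated polystyrene wells coated with 25 μM peptide for 2 h at 37°C. Attachment was read by hexosaminidase activity, as % of no-RGD control.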

[3] = tested on: MC3T3-E1 osteoblast-like cells; settings: osteogenic cell attachment; cited from earlier work
[4] = tested on: MC3T3-E1 osteoblast-like cells; format: cell-based, mouse; settings: for level of MC3T3 cell attachment / enhancement in the level of MC3T3 osteoprogenitor cell attachment / pEC50: Fig. 2; for enhancement in the level of MC3T3 osteoprogenitor cell attachment: coating concentration as low as 1 μM; for pEC50: read-out: half-maximal effect on MC3T3 cell attachment, peptide solution phase (coating) concentration, 30,000 cells/well, serum-free, 2 h, 37°C; for maximal increase of MC3T3 cell attachment: solution phase concentrations as high as 50 – 200 μM, control = uncoated wells
How it was run: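 Non-tissue-culture 96-well polystyrene was coated overnight with peptide solutions, washed, aftercoated with BSA and washed again; uncoated wells served as control. MC3T3-E1 cells were grown in MEM-α with 5% FBS and 5% NCS, then plated at 30,000 cells/well in serum-free medium for 2 h at 37°C. After three PBS washes, attachment was quantified by hexosaminidase activity as % of control. Mean ± SEM, ≥3 independent cultures.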

In the case of hBSP peptide 278-290 [DB2], the “maximal percentage increase in the attachment of MG63 cells” value (shortened to “maximal percentage increase”) [1] was 422 ± 41% and the “residual MC3T3 cell attachment activity after preincubating cells with RGD” value (“residual MC3T3 cell attachment activity” below) ([2]; 500 μM RGD) was 10-20 % of control.
For BSP peptide 278-302 [P4], the “attachment potency greater than that of peptide P2 (281-290)” value [3] is listed as 1-2 orders of magnitude.
In the case of hBSP peptide 278-292 [DB4], the “maximal percentage increase” value [1] was 731 ± 100%, the “level of MC3T3 cell attachment” value ([4]; 1 μM coating solution) was 380 % of control and the “level of MC3T3 cell attachment” value ([4]; 10 μM coating solution, % of control) was 540%. For the same substance, the “level of MC3T3 cell attachment” value ([4]; 50 μM coating solution, % of control) was 590%, the “level of MC3T3 cell attachment” value ([4]; 100 μM coating solution, % of control) was 670% and the “level of MC3T3 cell attachment” value ([4]; 200 μM coating solution, % of control) was 710%. The “enhancement in the level of MC3T3 osteoprogenitor cell attachment” value [4] was “several-fold”, the pEC50 [4] was ~6.00 and the “cell attachment activity remaining after preincubating cells with RGD” value ([2]; 1 μM RGD, MC3T3 cells) was 28 ± 10%. For the same substance, the “cell attachment activity remaining after preincubating cells with RGD” value ([2]; 500 μM RGD, MC3T3 cells) was 14 ± 9%.
In the case of hBSP peptide 279-293 [DB3], the “maximal percentage increase” value [1] was 228 ± 14%.
With arg-gly-asp [RGD, reference compound] the “block of the attachment of cells to the hBSP peptides” value ([2]; soluble RGD, MC3T3 cells) was 80-90%.
For hBSP peptide 279-292 [DB5], the “maximal increase of MC3T3 cell attachment” value [4] was 150-300 % of control.
With hBSP peptide 281-293 [DB1] the “maximal percentage increase” value [1] was 371 ± 21%, the “maximal increase of MC3T3 cell attachment” value [4] was 150-300 % of control and the “residual MC3T3 cell attachment activity” value ([2]; 500 μM RGD) was 10-20 % of control.
For hBSP peptide 278-293 [P3], the “attachment potency greater than that of peptide P2 (281-290)” value [3] is given as 1-2 orders of magnitude, the “enhancement in the level of MC3T3 osteoprogenitor cell attachment” value [4] is given as “several-fold” and the pEC50 [4] is given as ~6.00. For the same substance, the “residual MC3T3 cell attachment activity” value ([2]; 500 μM RGD) was 10-20 % of control.
